ChEMBL document CHEMBL1212854, “The structure-activity relationships of A-ring-substituted aromathecin topoisomerase I inhibitors strongly support a camptothecin-like binding mode” (2010)
Activity calls are given as the source filed them. The rule behind the calls is not given here.

Key:
[1] = test system: HOP-62; assay: Cytotoxicity against human HOP62 cells; assay type: functional
How it was run: (§1)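 NCI 60-cell-line screen (eight solid-tumour subpanels plus leukemia). A one-dose pass at 10−5 M came first. Selected compounds were then run at five concentrations from 10−8 to 10−4 M. GI50 is the concentration giving 50% growth inhibition.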

[2] = test system: HCT-116; assay: Cytotoxicity against human HCT116 cells; assay type: functional; how it was run: as §1
[3] = test system: SF-539; assay: Cytotoxicity against human SF539 cells; assay type: functional; how it was run: as §1
[4] = test system: UACC-62; assay: Cytotoxicity against human UACC62 cells; assay type: functional; how it was run: as §1
[5] = test system: OVCAR-3; assay: Cytotoxicity against human OVCAR-3 cells; assay type: functional; how it was run: as §1
[6] = test system: SN12C; assay: Cytotoxicity against human SN12C cells; assay type: functional; how it was run: as §1
[7] = test system: DU-145; assay: Cytotoxicity against human DU145 cells; assay type: functional; how it was run: as §1
[8] = test system: MCF7; assay: Cytotoxicity against human MCF7 cells; assay type: functional; how it was run: as §1
[9] = target: T1, DNA topoisomerase 1 (Homo sapiens) (UniProt P11387); assay: Inhibition of human recombinant Top1-mediated DNA cleavage at 0.1 to 100 uM after 20 mins relative to camptothecin; parameters: scale not given: the % may be the effect or the level left
T1 sequence (whole entry): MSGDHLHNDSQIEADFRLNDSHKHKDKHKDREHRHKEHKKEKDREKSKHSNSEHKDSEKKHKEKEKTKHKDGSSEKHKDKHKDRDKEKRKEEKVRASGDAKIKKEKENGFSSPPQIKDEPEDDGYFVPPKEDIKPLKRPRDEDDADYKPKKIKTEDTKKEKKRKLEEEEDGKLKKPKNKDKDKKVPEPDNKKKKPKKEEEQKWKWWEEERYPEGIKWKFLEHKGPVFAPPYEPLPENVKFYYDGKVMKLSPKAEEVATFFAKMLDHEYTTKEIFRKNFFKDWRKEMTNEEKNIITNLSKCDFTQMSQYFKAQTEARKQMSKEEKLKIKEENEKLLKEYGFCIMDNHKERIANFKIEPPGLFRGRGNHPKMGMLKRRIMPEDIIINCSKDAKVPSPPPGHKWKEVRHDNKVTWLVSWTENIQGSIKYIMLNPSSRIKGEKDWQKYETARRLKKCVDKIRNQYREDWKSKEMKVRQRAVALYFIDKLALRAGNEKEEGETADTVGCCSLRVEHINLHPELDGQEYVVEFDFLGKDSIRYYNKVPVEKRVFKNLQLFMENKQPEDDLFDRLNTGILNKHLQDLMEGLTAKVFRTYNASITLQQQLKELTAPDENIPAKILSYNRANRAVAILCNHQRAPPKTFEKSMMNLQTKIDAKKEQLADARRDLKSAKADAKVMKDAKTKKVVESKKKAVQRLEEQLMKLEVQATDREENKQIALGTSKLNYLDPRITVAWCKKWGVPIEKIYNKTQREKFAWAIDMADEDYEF
How it was run: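 Human recombinant Top1 purified from baculovirus. Substrate is a 117-bp oligonucleotide, about 2 nM, 3′-end labelled with 32P-dGTP by Klenow fill-in. Stopped with 0.5% SDS, run on 20% denaturing PAGE and phosphorimaged. Cleavage graded 0 to +++ against 1 μM camptothecin.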

Compound | GI50 [1] | GI50 [2] | GI50 [3] | GI50 [4] | GI50 [5] | GI50 [6] | GI50 [7] | GI50 [8] | Activity [9]
O=c1c2ccccc2cc2n1Cc1c-2nc2cc3c(cc2c1CNCCO)OCO3 | 660 nM | 950 nM | 1350 nM | 470 nM | 1550 nM | 1910 nM | 1820 nM | 280 nM | 50%
O=c1c2ccccc2cc2n1Cc1c-2nc2cc3c(cc2c1CCCCl)OCCO3 |  |  |  |  |  |  |  |  | inactive
NCCCc1c2c(nc3cc4c(cc13)OCCO4)-c1cc3ccccc3c(=O)n1C2 | 2140 nM | 1950 nM | 1860 nM | 1620 nM | 1950 nM | 1860 nM | 1820 nM | 1050 nM | 75%
CN(C)Cc1c2c(nc3cc4c(cc13)OCO4)-c1cc3ccccc3c(=O)n1C2 |  |  |  |  |  |  |  |  | 50%
CN(C)Cc1c2c(nc3cc4c(cc13)OCCO4)-c1cc3ccccc3c(=O)n1C2 | 3310 nM | 1170 nM | 2690 nM | 1660 nM | 2190 nM | 2510 nM | 2190 nM | 300 nM | 75%
COc1cc2nc3c(c(CCl)c2cc1OC)Cn1c-3cc2ccccc2c1=O |  |  |  |  |  |  |  |  | inactive
O=c1c2ccccc2cc2n1Cc1c-2nc2cc3c(cc2c1CN1CC[C@H](O)C1)OCCO3 | 1010 nM | 820 nM | 490 nM | 460 nM | 1840 nM | 940 nM | 1020 nM | 270 nM | 50%
O=c1c2ccccc2cc2n1Cc1c-2nc2cc3c(cc2c1Cn1ccnc1)OCCO3 | 19500 nM | > 100000 nM | 4370 nM | 21400 nM | 18600 nM | 81300 nM | > 100000 nM | 300 nM | 75%
COc1cc2c3c(n(CCCN4CCOCC4)c(=O)c2cc1OC)-c1cc2c(cc1C3=O)OCO2 [INDOTECAN] |  |  | 40 nM | 30 nM |  |  |  | 370 nM | Active
O=c1c2ccccc2cc2n1Cc1c-2nc2cccc(Cl)c2c1CN1CC[C@H](O)C1 | 1660 nM | 1550 nM | 1950 nM | 3090 nM | 2630 nM | 3710 nM | 3980 nM | 370 nM | 20%
COc1cc2nc3c(c(CN4CCN(C)CC4)c2cc1OC)Cn1c-3cc2ccccc2c1=O |  |  |  |  |  |  |  |  | inactive
CN1CCN(Cc2c3c(nc4cc5c(cc24)OCO5)-c2cc4ccccc4c(=O)n2C3)CC1 | 17000 nM | 1450 nM | 11700 nM | 1620 nM | 16200 nM | 2340 nM | 51300 nM | 380 nM | 50%
Cc1cc2c(CN3CCN(C)CC3)c3c(nc2cc1F)-c1cc2ccccc2c(=O)n1C3 | 20100 nM | 1800 nM | 6460 nM | 16200 nM | 14600 nM | 16000 nM | 2630 nM | 1800 nM | 50%
O=c1c2ccccc2cc2n1Cc1c-2nc2cc3c(cc2c1CN1CCOCC1)OCCO3 | 3800 nM | 1330 nM | 810 nM | 990 nM | 1700 nM | 2570 nM | 930 nM | 300 nM | 75%
O=c1c2ccccc2cc2n1Cc1c-2nc2cc3c(cc2c1CCCNCCO)OCCO3 | 1010 nM | 820 nM | 490 nM | 460 nM | 1840 nM | 940 nM | 1020 nM | 270 nM | 0%
O=c1c2ccccc2cc2n1Cc1c-2nc2ccc(Cl)cc2c1Cn1ccnc1 | 460 nM | 400 nM | 390 nM | 310 nM | 690 nM | 1540 nM | 480 nM | 190 nM | 20%
O=c1c2ccccc2cc2n1Cc1c-2nc2cccc(Cl)c2c1CNCCCn1ccnc1 | 2510 nM | 1580 nM | 1900 nM | 7240 nM | 4900 nM | 6030 nM | 1020 nM | 550 nM | 75%

Compound | GI50 [1] | GI50 [2] | GI50 [3] | GI50 [4] | GI50 [5] | GI50 [6] | GI50 [7] | GI50 [8] | Activity [9]
COc1cc2nc3c(c(CNCCCn4ccnc4)c2cc1OC)Cn1c-3cc2ccccc2c1=O |  |  |  |  |  |  |  |  | inactive
O=c1c2ccccc2cc2n1Cc1c-2nc2cc3c(cc2c1CNCCO)OCCO3 | 5690 nM | 2630 nM | 4260 nM | 1160 nM | 1950 nM | 5750 nM | 2040 nM | 440 nM | 50%
O=c1c2ccccc2cc2n1Cc1c-2nc2ccc(Cl)cc2c1CNCCO | 7240 nM | 2140 nM | 4360 nM | 2040 nM | 6460 nM | 10200 nM |  | 230 nM | 50%
Cc1cc2c(CNCCCn3ccnc3)c3c(nc2cc1F)-c1cc2ccccc2c(=O)n1C3 | 36700 nM | 3050 nM | 1100 nM | > 100000 nM | 4680 nM | 1800 nM | 6240 nM | 2210 nM | inactive
CN1CCN(Cc2c3c(nc4ccc(Cl)cc24)-c2cc4ccccc4c(=O)n2C3)CC1 | 2290 nM | 150 nM | 1580 nM | 1410 nM | 1510 nM | 1780 nM | 2750 nM | 3310 nM | 20%
COc1cc2nc3c(c(Cn4ccnc4)c2cc1OC)Cn1c-3cc2ccccc2c1=O |  |  |  |  |  |  |  |  | inactive
CN1CCN(Cc2c3c(nc4cccc(Cl)c24)-c2cc4ccccc4c(=O)n2C3)CC1 | 1860 nM | 1410 nM | 1510 nM | 15500 nM | 4170 nM | 13800 nM | 9770 nM | 1000 nM | inactive
O=c1c2ccccc2cc2n1Cc1c-2nc2cc3c(cc2c1CCCN1CCOCC1)OCCO3 | 540 nM | 1420 nM | 1150 nM | 1150 nM | 1840 nM | 1130 nM | 760 nM | 60 nM | 50%
COc1cc2c3c(n(CCCn4ccnc4)c(=O)c2cc1OC)-c1cc2c(cc1C3=O)OCO2 [INDIMITECAN] | < 10 nM | < 10 nM | 37 nM | < 10 nM | 85 nM | < 10 nM | < 10 nM | 10 nM | Active
O=c1c2ccccc2cc2n1Cc1c-2nc2cc3c(cc2c1CCCn1ccnc1)OCCO3 | 570 nM | 1950 nM | 1950 nM | 930 nM | 7080 nM | 12600 nM | 2880 nM | 190 nM | 50%
O=c1c2ccccc2cc2n1Cc1cc3ccccc3nc1-2 [ROSETTACIN] | > 100000 nM | 57300 nM | > 100000 nM | > 100000 nM | > 100000 nM | > 100000 nM | > 100000 nM | 60300 nM | 50%
O=c1c2ccccc2cc2n1Cc1c-2nc2cc3c(cc2c1CNCCCn1ccnc1)OCO3 | 5010 nM | 1320 nM | 2140 nM | 3390 nM | 4260 nM | 5890 nM | 2570 nM | 480 nM | 50%
O=c1c2ccccc2cc2n1Cc1c-2nc2cc3c(cc2c1CN1CC[C@H](O)C1)OCO3 | 480 nM | 850 nM | 600 nM | 350 nM | > 100000 nM | 790 nM |  | 70 nM | 50%
O=c1c2ccccc2cc2n1Cc1c-2nc2ccc(Cl)cc2c1CN1CC[C@H](O)C1 | 1050 nM | 1100 nM | 1260 nM | 740 nM | 1860 nM |  | 1660 nM | 370 nM | 20%
CN1CCN(Cc2c3c(nc4cc(Cl)ccc24)-c2cc4ccccc4c(=O)n2C3)CC1 | 18100 nM | 13500 nM | 15100 nM | 17000 nM | 15100 nM | 19000 nM | 23400 nM | 10900 nM | 20%
Cc1cc2c(CN)c3c(nc2cc1F)-c1cc2ccccc2c(=O)n1C3 |  |  |  |  |  |  |  |  | 20%
